Active and inactive are the calls of the source. The calls are words filed in the database; no cut-off is given here.

inhibition, TIME and solubility data for 9 molecules are collected here from ChEMBL document CHEMBL4041484, “Semisynthesis and Structure-Activity Studies of Uncarinic Acid C Isolated from Uncaria rhynchophylla as a Specific Inhibitor of the Nucleation Phase in Amyloid β42 Aggregation” (J Nat Prod, 2016).

The target of data set [1] is Amyloid-beta precursor protein (Homo sapiens) (UniProt P05067). In words: Inhibition of HFIP pretreated Abeta42 (unknown origin) aggregation at elongation phase at 50 uM by Thioflavin-T fluorescence assay. In a few lines: (§1)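 Aβ42 was held at 250 μM in HFIP for 30 min at room temperature, sonicated 5 min, dried under reduced pressure, then redissolved in 0.1% NH4OH. It was incubated at 25 μM with compound at 50 μM in PBS, pH 7.4, at 37 °C, sampled periodically over time. Th-T (5.0 μM, Gly-NaOH pH 8.5) fluorescence was read at ex 430/em 485 nm. Means ± SD, n = 8.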
Sequence of Amyloid-beta precursor protein (Homo sapiens) (P05067 whole entry): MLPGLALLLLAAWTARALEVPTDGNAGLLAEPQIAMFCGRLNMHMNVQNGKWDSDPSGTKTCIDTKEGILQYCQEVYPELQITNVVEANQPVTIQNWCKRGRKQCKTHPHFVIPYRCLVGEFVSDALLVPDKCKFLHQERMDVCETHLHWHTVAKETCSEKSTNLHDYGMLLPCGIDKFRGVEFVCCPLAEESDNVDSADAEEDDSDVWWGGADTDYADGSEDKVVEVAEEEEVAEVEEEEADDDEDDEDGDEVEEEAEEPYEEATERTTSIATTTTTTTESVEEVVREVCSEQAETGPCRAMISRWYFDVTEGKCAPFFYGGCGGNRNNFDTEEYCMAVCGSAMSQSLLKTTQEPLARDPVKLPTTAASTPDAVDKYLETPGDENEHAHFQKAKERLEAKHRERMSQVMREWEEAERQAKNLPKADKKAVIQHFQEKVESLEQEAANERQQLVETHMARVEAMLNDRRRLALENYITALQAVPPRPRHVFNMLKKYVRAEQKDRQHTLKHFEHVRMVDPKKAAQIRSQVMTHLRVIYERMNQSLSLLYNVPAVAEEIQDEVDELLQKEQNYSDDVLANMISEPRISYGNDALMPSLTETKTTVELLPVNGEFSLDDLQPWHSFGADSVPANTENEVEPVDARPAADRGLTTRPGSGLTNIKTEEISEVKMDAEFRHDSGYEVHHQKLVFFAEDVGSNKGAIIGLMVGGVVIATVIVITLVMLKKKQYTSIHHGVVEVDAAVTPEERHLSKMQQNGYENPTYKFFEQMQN

Data set [2] has the same target. As to the kind of experiment: Inhibition of HFIP pretreated Abeta42 (unknown origin) aggregation at nucleation phase at 50 uM by Thioflavin-T fluorescence assay. A digest of the protocol: as §1
The target is the same in data set [3]. As to the kind of experiment: Inhibition of HFIP pretreated Abeta42 (unknown origin) aggregation at nucleation phase assessed as time required for nucleation of Abeta42 at 50 uM by Thioflavin-T fluorescence assay. A digest of the protocol: as §1
For data set [4] the target is unchanged. In words: Inhibition of Abeta42 (unknown origin) aggregation at early stage incubated for 8 hrs by Thioflavin-T fluorescence assay. A digest of the protocol:
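Synthetic Aβ42 (250 μM stock in 0.1% NH4OH), final 25 μM, with compound at 50 μM final (5 mM ethanol stock) in PBS (50 mM sodium phosphate, 100 mM NaCl, pH 7.4), 37 °C for 8 h. An aliquot was mixed with 5.0 μM Th-T in 5.0 mM Gly-NaOH, pH 8.5, and read at ex 430/em 485 nm. Eight points were measured per time.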

A short description of data set [5]: Solubility of the compound in phosphate-buffered saline at pH 7.4 at 50 uM. The class given is physicochemical. Conditions: buffer, pH 7.4, 50 µM.
Data set [6] deals with Amyloid-beta precursor protein (Homo sapiens) (UniProt P05067). In words: Inhibition of HFIP pretreated Abeta42 (unknown origin) aggregation at nucleation phase assessed as time delay for Abeta42 aggregation velocity at 50 uM by sedimentation assay. A digest of the protocol:
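HFIP-pretreated Aβ42 (25 μM) and compound (50 μM) were incubated in PBS, pH 7.4, at 37 °C over a time course. Samples were centrifuged at 15 000 rpm, 4 °C, 10 min. Supernatant Aβ42 was quantified by reversed-phase HPLC (ODS, 10–50% CH3CN in 0.1% NH4OH over 30 min, 1.0 mL/min, UV detection). Means ± SE, n = 2.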

On to `COC(=O)[C@]12CC[C@@H](C)[C@H](C)[C@H]1C1=CC[C@@H]3[C@@]4(C)CC[C@H](O)C(C)(C)[C@@H]4CC[C@@]3(C)[C@]1(COC(=O)/C=C/c1ccc(O)c(OC)c1)CC2`, for which the inhibition entry in data set [1] and in data set [2] was “inactive” each time.
Consider `COc1cc(/C=C\C(=O)OC[C@@]23CC[C@@]4(C(=O)O)CC[C@@H](C)[C@H](C)[C@H]4C2=CC[C@@H]2[C@@]4(C)CC[C@H](O)C(C)(C)[C@@H]4CC[C@]23C)ccc1O`, for which the TIME in data set [3] turned out to be 10 h. The inhibition entry in data set [4] is “Active”. Moreover, the solubility result in data set [5] was “Soluble”.
In the case of `COc1cc(/C=C/C(=O)OC[C@@]23CC[C@@]4(C(=O)O)CC[C@@H](C)[C@H](C)[C@H]4C2=CC[C@@H]2[C@@]4(C)CC[C@H](O)C(C)(C)[C@@H]4CC[C@]23C)ccc1O`, the TIME in data set [3] was determined as 12 h; in data set [6] it was 8 h. For the same molecule, the inhibition entry in data set [4] was “Active”. The solubility entry in data set [5] is listed as “Soluble”.
As for `C[C@H]1[C@H](C)CC[C@]2(C(=O)O)CC[C@]3(CO)C(=CC[C@@H]4[C@@]5(C)CC[C@H](O)C(C)(C)[C@@H]5CC[C@]43C)[C@H]12`, the inhibition entry in data set [1] and in data set [2] was “inactive” in each case.
As to `C[C@H]1[C@H](C)CC[C@]2(C(=O)O)CC[C@]3(C)C(=CC[C@@H]4[C@@]5(C)CC[C@H](O)C(C)(C)[C@@H]5CC[C@]43C)[C@H]12`, the inhibition entry in data set [1] and in data set [2] was “inactive” in each case.
As to `COc1cc(/C=C/C(=O)OC[C@@]23CC[C@@]4(CO)CC[C@@H](C)[C@H](C)[C@H]4C2=CC[C@@H]2[C@@]4(C)CC[C@H](O)C(C)(C)[C@@H]4CC[C@]23C)ccc1O`, the inhibition entry in data set [1] and in data set [2] was “inactive” in each case.
For the molecule `COc1cc(/C=C\C(=O)OC[C@@]23CC[C@@]4(C(=O)O)CCC(C)(C)C[C@H]4C2=CC[C@@H]2[C@@]4(C)CC[C@H](O)C(C)(C)[C@@H]4CC[C@]23C)ccc1O`, the TIME in data set [3] worked out at 10 h. Further, the inhibition result in data set [4] was “Active”. Also, the solubility entry in data set [5] is “Soluble”.
On the same counts, the results for `COc1cc(/C=C/C(=O)OC[C@@]23CC[C@@]4(C(=O)O)CCC(C)(C)C[C@H]4C2=CC[C@@H]2[C@@]4(C)CC[C@H](O)C(C)(C)[C@@H]4CC[C@]23C)ccc1O` are 10 h, “Active” and “Soluble”.
On to `CC(=O)OC[C@@]12CC[C@@]3(C(=O)O)CC[C@@H](C)[C@H](C)[C@H]3C1=CC[C@@H]1[C@@]3(C)CC[C@H](O)C(C)(C)[C@@H]3CC[C@]12C`, for which the inhibition entry in data set [1] and in data set [2] was “inactive” each time.
